Experimental data of several laboratories.
Target: Mitogen-activated protein kinase 11 (MAPK11, Homo sapiens, UniProt Q15759)

| SMILES | observed | action | method | tested at | endpoint | value |
| --- | --- | --- | --- | --- | --- | --- |
| O=c1[nH]c2ccccc2n1C1CCN(Cc2ccc(-c3[nH]c4cc5ncnc5cc4nc3-c3ccccc3)cc2)CC1 | cell-free assay | – | – | 0.5 µM | remaining signal | 102% |
| Cn1cc(-c2cccc(N3CCc4c(sc5c4CC(C)(C)C5)C3=O)c2CO)cc(Nc2ccncn2)c1=O | enzyme activity | inhibitor | – | 1 µM | inhibition | 6% |
| COc1ncccc1-c1cnn2ccc(N3CCN(C(=O)OC(C)C)CC3)nc12 | binding | – | competition with immobilised ligand | 1 µM | remaining binding | 89% |
| Nc1ncc(-c2nc(N3CCOCC3)nc(N3CCOCC3)n2)c(C(F)F)n1 | binding | – | competition with immobilised ligand | 10 µM | remaining binding | 98% |
| Cn1cncc1[C@@](O)(COc1ccc(C#N)cc1-c1ccc(OC(F)(F)F)cc1)c1ccc(C#N)cc1 | cell-free assay | – | competition with immobilised ligand | 1 µM | remaining binding | 96% |
| Cc1nn(C)cc1-c1nc2c(N3CCN(Cc4ccc(Cl)cc4)CC3)c(Cl)cnc2[nH]1 | binding | – | competition with immobilised ligand | 1 µM | remaining binding | 100% |
| Cn1cc(-c2cc(F)cc(N3CCn4c(cc5c4CCCC5)C3=O)c2CO)cc(Nc2ccc(N3CCN(C4COC4)CC3)cn2)c1=O | enzyme activity | inhibitor | – | 0.1 µM | inhibition | 11% |
| CC(C)(C)c1cc(C=C(C#N)C#N)cc(Br)c1O | enzyme activity | inhibitor | – | 0.5 µM | remaining activity | 100% |
